The record followed here is ChEMBL document CHEMBL2380229, “Design, synthesis, cytotoxic evaluation and tubulin inhibitory activity of 4-aryl-5-(3,4,5-trimethoxyphenyl)-2-alkylthio-1H-imidazole derivatives” (Bioorg Med Chem, 2013).

Molecules are shown by their SMILES. Calls of active or inactive are those of the source. No cut-off for these calls is given here.

Assay [1] has as its system NIH3T3. The assay can be described thus: Cytotoxicity against mouse NIH/3T3 cells assessed as growth inhibition after 48 hrs by MTT assay. The following applies: NIH3T3, 48 h. Format: functional, cell-based. The method, boiled down:
(§1)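 MTT assay. Cells seeded at 8000–10,000 viable cells per well and allowed 24 h before a 48 h compound exposure. MTT (5 mg/mL solution) added for a further 4 h, then formazan dissolved in DMSO. Absorbance read at 550 nm against a 690 nm reference. Two independent experiments in triplicate. IC50 by nonlinear regression, mean ± SD.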

Another assay concerns HT-29. Description: Cytotoxicity against human HT-29 cells assessed as growth inhibition after 48 hrs by MTT assay. It counts as functional, cell-based. The following applies: HT-29, 48 h. The method, boiled down:
as §1

For the next assay, the system named is AGS. The assay can be described thus: Cytotoxicity against human AGS cells assessed as growth inhibition after 48 hrs by MTT assay. It counts as functional, cell-based. The method, boiled down: as §1
(Tetrazolium assays rely on reduction of a dye to a coloured formazan, in cell work by metabolically active cells.)

A further assay has as its system MCF7. Description: Cytotoxicity against human MCF7 cells assessed as growth inhibition after 48 hrs by MTT assay. It counts as functional, cell-based. The following applies: MCF7, 48 h. The method, boiled down: as §1
Assay [2] is filed under the species Ovis aries. The assay can be described thus: Inhibition of sheep brain microtubule polymerization at 2 uM after 15 mins by UV-vis spectrophotometric analysis. The method, boiled down: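 Purified microtubule protein preincubated 15 min with compound in PEM buffer (100 mM PIPES pH 6.9, 1 mM MgSO₄, 1 mM EGTA), then cooled to 0 °C. GTP added (1 mM final), and assembly started by warming from 0 to 37 °C. Polymerization followed as absorbance change at 350 nm.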

The species named for assay [3] is Ovis aries. The assay can be described thus: Inhibition of sheep brain microtubule polymerization at 5 uM after 15 mins by UV-vis spectrophotometric analysis. The method, boiled down: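 Purified tubulin (12 µM) in PEM buffer (100 mM PIPES pH 6.9, 1 mM MgSO4, 1 mM EGTA) preincubated 15 min with compound (5 µM final), then cooled to 0 °C. GTP added to 1 mM final. Assembly started by warming from 0 to 37 °C and followed by absorbance at 350 nm. Positive control at 2 µM final.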

Assay [4] deals with NIH3T3. The assay can be described thus: Cell cycle arrest in mouse NIH/3T3 cells assessed as accumulation at S phase at 0.10 uM after 24 hrs by propidium iodide staining-based FACS flow cytometric analysis (reference value: 24.39%). Format: functional.
Assay [5] deals with NIH3T3. The assay can be described thus: Cell cycle arrest in mouse NIH/3T3 cells assessed as accumulation at G2/M phase at 0.10 uM after 24 hrs by propidium iodide staining-based FACS flow cytometric analysis (reference value: 35.70%). Format: functional.
Assay [6] relates to NIH3T3. Description: Cell cycle arrest in mouse NIH/3T3 cells assessed as accumulation at G0/G1 phase at 0.10 uM after 24 hrs by propidium iodide staining-based FACS flow cytometric analysis (reference value: 39.91%). It counts as functional.

By IC50 is commonly meant the midpoint of a concentration-inhibition curve. Turning to `CCSc1nc(-c2cc(OC)c(OC)c(OC)c2)c(-c2cc(OC)c(OC)c(OC)c2)[nH]1`, the IC50 in the assay on NIH3T3 [1] and with HT-29 was over 50 µM in each case.

Regarding `COc1ccc(/C=C\c2cc(OC)c(OC)c(OC)c2)cc1O` [COMBRETASTATIN A4], the IC50 in the assay with AGS was found to be 0.04 µM; with NIH3T3 [1] it was 0.02 µM; with HT-29, 0.18 µM; with MCF7 it was 0.4 µM. For the same compound, the inhibition result in the assay listed under Ovis aries [2] was “Active”.

For the compound `CCSc1nc(-c2cc(OC)c(OC)c(OC)c2)c(-c2cccc(OC)c2OC)[nH]1`, the 50% inhibitory concentration (IC50) was found to be 39 µM with AGS, 27.2 µM with NIH3T3 [1], 36.7 µM in the assay with HT-29 and 22.9 µM with MCF7.

Regarding `CCSc1nc(-c2cc(OC)c(OC)c(OC)c2)c(-c2ccc(OC)c(OC)c2)[nH]1`, the IC50 with AGS amounted to 37.2 µM; in the assay with NIH3T3 [1] it was 14.1 µM; in the assay on HT-29, 21 µM; in the assay on MCF7 it was 13.2 µM. The “microtubule polymerization inhibition (active/inactive call)” value in the assay listed under Ovis aries [3] was “Active”.

For `COc1cc(-c2nc(SC)[nH]c2-c2cccc(OC)c2OC)cc(OC)c1OC`, the IC50 with AGS turned out to be 35.3 µM; in the assay with NIH3T3 [1], 30.2 µM; with HT-29 it was 27.5 µM; in the assay with MCF7, 18.1 µM.

In the case of `CCSc1nc(-c2cc(OC)c(OC)c(OC)c2)c(-c2ccc(OC)cc2)[nH]1`, the half-inhibitory concentration (IC50) is 0.07 µM in the assay with AGS, 0.26 µM in the assay with NIH3T3 [1], 0.36 µM in the assay with HT-29 and 0.75 µM in the assay with MCF7. Moreover, the “microtubule polymerization inhibition (active/inactive call)” value in the assay filed under Ovis aries [3] was “Active”.

`CCSc1nc(-c2ccc(OC)c(OC)c2)c(-c2ccc(OC)c(OC)c2)[nH]1`: the concentration for half-maximal inhibition (IC50) amounted to 33.6 µM in the assay on AGS, 27.6 µM with NIH3T3 [1], 21.2 µM with HT-29 and 15.1 µM in the assay on MCF7.

For `COc1ccc(-c2[nH]c(SC)nc2-c2cc(OC)c(OC)c(OC)c2)c(OC)c1`, the IC50 was found to be 23.2 µM in the assay with AGS, 11.9 µM in the assay with NIH3T3 [1], 18.6 µM with HT-29 and 4.15 µM in the assay on MCF7.

As for `COc1ccc(-c2nc(SC)[nH]c2-c2ccc(OC)c(OC)c2)cc1OC`, the half-inhibitory concentration (IC50) in the assay with AGS stood at 34.8 µM; with NIH3T3 [1], 35.8 µM; in the assay on HT-29, 24.1 µM; in the assay on MCF7 it was 17.2 µM.

Take `COc1cc(-c2nc(SC)[nH]c2-c2cc(OC)c(OC)c(OC)c2)cc(OC)c1OC`: the IC50 with NIH3T3 [1] and in the assay with HT-29 was over 50 µM in each case.

On to `COc1ccc(-c2[nH]c(SC)nc2-c2cc(OC)c(OC)c(OC)c2)cc1`, for which the Activity in the assay with NIH3T3 [4] is 7.07%; in the assay on NIH3T3 [5] it was 91.93%; in the assay with NIH3T3 [6], 1.01%. For the same compound, the half-inhibitory concentration (IC50) with AGS was found to be 0.06 µM; in the assay on NIH3T3 [1] it was 0.06 µM; in the assay with HT-29 it was 0.25 µM; with MCF7, 0.52 µM. The “microtubule polymerization inhibition (active/inactive call)” value in the assay filed under Ovis aries [3] was “Active”.

Take `COc1ccccc1-c1[nH]c(SC)nc1-c1cc(OC)c(OC)c(OC)c1`: the 50% inhibitory concentration (IC50) with AGS is 48.4 µM; in the assay on NIH3T3 [1] it was 38.7 µM; with HT-29, 21.7 µM; in the assay on MCF7, 12.2 µM.

Take `COc1ccc(-c2[nH]c(SC)nc2-c2cc(OC)c(OC)c(OC)c2)cc1OC`: the concentration for half-maximal inhibition (IC50) stood at 10.6 µM with AGS, 6.01 µM in the assay on NIH3T3 [1], 4.82 µM in the assay with HT-29 and 4.04 µM with MCF7. In addition, the “microtubule polymerization inhibition (active/inactive call)” value in the assay filed under Ovis aries [3] was “Active”.

As for `CCSc1nc(-c2cc(OC)c(OC)c(OC)c2)c(-c2ccccc2OC)[nH]1`, the 50% inhibitory concentration (IC50) in the assay with AGS amounted to 40.7 µM; with NIH3T3 [1] it was 36.2 µM; with HT-29 it was 18.6 µM; in the assay on MCF7, 11 µM.

For the compound `CCSc1nc(-c2cc(OC)c(OC)c(OC)c2)c(-c2ccc(OC)cc2OC)[nH]1`, the IC50 in the assay with AGS was 18.6 µM; in the assay on NIH3T3 [1], 7.25 µM; in the assay with HT-29 it was 6.56 µM; with MCF7, 3.55 µM.
